Data on four molecules can be found in publication PMC8341375 (RSC Chemical Biology, 2021).

One data set has as its system recombinant CYP19. As to the kind of experiment: Soret shifts by absorption spectroscopy. To be noted: titration of up to 100 μM, 2 μM ASD. In kind it is binding. A digest of the protocol:
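Purified recombinant CYP19 (from codon-optimized CYP19A1 cDNA in pCW) at 2–3 μM in 100 mM potassium phosphate, pH 7.4. Test compound titrated (6–36 μM, then 100 μM) with ACN kept ≤3%, with or without 2 μM androstenedione. UV-Vis absorption scans after 10 min at 25 °C. Adducts were dithionite-reduced and exposed to CO in some runs.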

In data set [1] the target is T1, aromatase (CYP19) (Homo sapiens, UniProt P11511).
T1 sequence (P11511 1-503): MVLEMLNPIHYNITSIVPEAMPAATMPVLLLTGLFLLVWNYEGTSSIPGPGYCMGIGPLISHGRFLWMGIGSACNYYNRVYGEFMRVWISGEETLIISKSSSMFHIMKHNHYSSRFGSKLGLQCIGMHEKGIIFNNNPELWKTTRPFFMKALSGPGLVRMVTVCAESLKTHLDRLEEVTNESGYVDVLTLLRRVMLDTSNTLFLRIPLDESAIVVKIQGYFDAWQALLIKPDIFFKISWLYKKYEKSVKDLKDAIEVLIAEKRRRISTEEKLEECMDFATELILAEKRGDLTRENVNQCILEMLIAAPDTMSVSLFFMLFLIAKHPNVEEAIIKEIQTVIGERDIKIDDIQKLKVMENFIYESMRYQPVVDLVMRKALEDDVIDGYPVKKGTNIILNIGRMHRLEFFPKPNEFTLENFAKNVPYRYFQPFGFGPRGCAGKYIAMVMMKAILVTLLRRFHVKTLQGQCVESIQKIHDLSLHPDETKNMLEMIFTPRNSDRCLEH
The data set is described as follows: CYP19/MFC aromatase inhibition assay. In kind it is biochemical. The conditions noted are these: for Fractional activity at saturation / Hill slope: dose-response fit, 7.5 nM P450, 25 μM MFC; for Hill slope: AR19 fixed to 1.

Data set [2] concerns the target T1, aromatase (CYP19). To be noted: noncompetitive AI; cited from earlier work.
The target in a further data set is T2, CYP19 (Homo sapiens, UniProt P11511).
T2 sequence (P11511 1-503): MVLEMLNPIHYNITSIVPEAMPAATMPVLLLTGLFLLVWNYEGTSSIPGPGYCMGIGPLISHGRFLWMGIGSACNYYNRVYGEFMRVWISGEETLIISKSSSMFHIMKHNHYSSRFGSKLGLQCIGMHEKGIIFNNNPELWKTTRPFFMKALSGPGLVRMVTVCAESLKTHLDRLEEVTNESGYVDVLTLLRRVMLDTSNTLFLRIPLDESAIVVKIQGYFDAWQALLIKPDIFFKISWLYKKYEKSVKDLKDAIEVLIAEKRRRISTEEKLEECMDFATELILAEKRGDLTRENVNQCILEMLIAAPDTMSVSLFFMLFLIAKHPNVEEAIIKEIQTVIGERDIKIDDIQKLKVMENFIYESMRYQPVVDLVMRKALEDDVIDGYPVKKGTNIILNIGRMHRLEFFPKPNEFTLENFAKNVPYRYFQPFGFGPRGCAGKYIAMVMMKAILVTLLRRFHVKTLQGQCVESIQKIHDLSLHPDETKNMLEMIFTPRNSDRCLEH
As to the kind of experiment: AR11 and AR13 steady-state kinetics assay. In kind it is biochemical. The conditions noted are these: nonlinear regression, no inhibitor.

Substrate in data set [3]: COc1ccc2c(C(F)(F)F)cc(=O)oc2c1
As to the kind of experiment: AR11 and AR13 steady-state kinetics assay. The data set is classed as biochemical. The conditions noted are these: other: nonlinear regression, no inhibitor; pH 7.4; 37.0 °C.

Take `CC/C(=C(\c1ccc(O)cc1)c1ccc(OCCNC)cc1)c1ccccc1` [Endoxifen, endoxifen]: the “Soret peak shift from 395 nm in the CYP19 ASD-bound state” value with recombinant CYP19 is on record as “did not induce a Soret peak shift”. The molecule further had an IC50 against aromatase (CYP19) [1] (IC50, 7.5 nM P450, 25 μM MFC, 4-parameter logistic model (AR19: 3-parameter, Hill 1), ± SEM) of 30.9 ± 3.1 µM. In addition, the “Fractional activity at saturation” value on aromatase (CYP19) [1] is 0.02 ± 0.02. Moreover, the Hill slope at aromatase (CYP19) [1] is 2.27 ± 0.41; at aromatase (CYP19) [1] (listed as endoxifen) it was 2. Further, on aromatase (CYP19) [2], the Ki is 4 µM.
With `CC(=O)N1CCN(c2ccc(OCC3COC(Cn4ccnc4)(c4ccc(Cl)cc4Cl)O3)cc2)CC1` (stereo not shown) [Ketoconazole, ketoconazole], at aromatase (CYP19) [1], the “Fractional activity at saturation” value is given as 0.03 ± 0.01 and the Hill slope was 1.12 ± 0.07.
As for `COc1ccc2c(C(F)(F)F)cc(=O)oc2c1` [MFC, 7-methoxy-4-(trifluoromethyl)coumarin], the “substrate Vmax” value on CYP19 is 0.731 pmol HFC min^−1 pmol^−1 P450.

B1: CYP19 (Homo sapiens) (protein)
chain: MVLEMLNPIHYNITSIVPEAMPAATMPVLLLTGLFLLVWNYEGTSSIPGPGYCMGIGPLISHGRFLWMGIGSACNYYNRVYGEFMRVWISGEETLIISKSSSMFHIMKHNHYSSRFGSKLGLQCIGMHEKGIIFNNNPELWKTTRPFFMKALSGPGLVRMVTVCAESLKTHLDRLEEVTNESGYVDVLTLLRRVMLDTSNTLFLRIPLDESAIVVKIQGYFDAWQALLIKPDIFFKISWLYKKYEKSVKDLKDAIEVLIAEKRRRISTEEKLEECMDFATELILAEKRGDLTRENVNQCILEMLIAAPDTMSVSLFFMLFLIAKHPNVEEAIIKEIQTVIGERDIKIDDIQKLKVMENFIYESMRYQPVVDLVMRKALEDDVIDGYPVKKGTNIILNIGRMHRLEFFPKPNEFTLENFAKNVPYRYFQPFGFGPRGCAGKYIAMVMMKAILVTLLRRFHVKTLQGQCVESIQKIHDLSLHPDETKNMLEMIFTPRNSDRCLEH
Consider B1, for which the Km in data set [3] was 28.48 µM.

Usually IC50 stands for the point on the concentration scale where inhibition reaches its midpoint. A word on the Hill slope: it is the slope factor of the fitted curve. A word on the Ki: it is a measure of affinity in units of concentration, obtained from inhibition or displacement. For orientation: Km means the concentration of substrate that gives half-maximal velocity.
